The values that follow come from ChEMBL document CHEMBL1149096 (J Med Chem, 2004).

By IC50 is commonly meant the point on the concentration scale where inhibition reaches its midpoint. Read a low IC50 as greater potency. By EC50 is commonly meant the midpoint of the concentration-response curve.

Activity calls are given as the source filed them. Square brackets hold non-standard residues; d marks the D form. Peptide text beside a SMILES is read from it. NMeF = CN[C@@H](Cc1ccccc1)C(=O)O Bounds are passed on as bounds.

Test [1] concerns the target T1, Mu-type opioid receptor (Cavia porcellus, UniProt P97266). The test can be described thus: Inhibitory concentration for inhibition of Opioid receptor mu 1 induced contractions in guinea pig ileum (GPI) smooth muscle assays. Type of test: functional, tissue-based. In a few lines: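 Electrically stimulated MVD (male ICR mice, 25-40 g) and GPI longitudinal muscle myenteric plexus strips (male Hartley guinea pigs, 250-500 g). Baths held 37 °C oxygenated Krebs bicarbonate (Mg-free for MVD), tension 1 g GPI / 0.5 g MVD. Stimulation 0.1 Hz, 0.4 ms pulses (2 ms MVD), supramaximal voltage. IC50 from two to four tissues by nonlinear least squares.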

The target of test [2] is Delta-type opioid receptor (Mus musculus) (UniProt P32300). The conditions noted are these: Vas deferens; filed as agonist.
Test [3] addresses Delta-type opioid receptor (Mus musculus, UniProt P32300). The test can be described thus: Inhibitory concentration required for 50 percent inhibition of opioid receptor delta 1 induced contractions in mouse vas deferens (MVD) smooth muscle contraction assays. Type of test: functional. In a few lines: (§1)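 Electrically stimulated MVD (male ICR mice, 25-40 g) and GPI longitudinal muscle myenteric plexus strips (male Hartley guinea pigs, 250-500 g). Baths held 37 °C oxygenated Krebs bicarbonate (Mg-free for MVD), tension 1 g GPI / 0.5 g MVD. Stimulation 0.1 Hz, 0.4 ms pulses (2 ms MVD), supramaximal voltage. […] IC50 from two to four tissues by nonlinear least squares.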

Test [4] has as its target Mu-type opioid receptor (Cavia porcellus) (UniProt P97266). Conditions: Ileum, filed as agonist.
For test [5], the target named is T1, Mu-type opioid receptor. Briefly: Agonistic activity towards Opioid receptor mu 1 was determined in [35S]GTP-gamma-S, binding assay in guinea pig caudate; g = not active as an agonist. Type of test: functional. In a few lines: (§2)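 Guinea pig caudate membranes (10-20 µg protein) incubated 3 h at 22 °C in Tris-HCl pH 7.4 containing 100 mM NaCl, 10 mM MgCl2, 1 mM EDTA, 100 µM GDP and 0.05-0.1 nM [35S]GTP-γ-S, then filtered and counted. Nonspecific binding defined with 10 µM GTP-γ-S. Site isolation used CTAP, nor-BNI, NTI or TIPP. […] Three experiments pooled; logistic fit.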

The species entered for a further test is Cavia porcellus. The test can be described thus: Selectivity given as ratio of kappa receptor to delta receptor.
For test [6], the species on record is Mus musculus. Briefly: Antinociceptive effect was determined by the ability to exhibit 80% reduction of naloxone induced sensitivity; Yes. Type of test: functional, organism-based.
For test [7], the system named is Mus musculus. The test can be described thus: Analgesic activity was calculated at time of peak drug effect when administered (icv) in mouse warm-water tail withdrawal assay. Format: functional. In a few lines: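 Male ICR mice dosed icv (5 µL; water or 100% DMSO) under light ether anaesthesia. 55 °C warm-water tail withdrawal read at 10-180 min, cutoff 10 s. %MPE = 100 × (test − control)/(cutoff − control). A50 and 95% CI taken at peak effect by linear regression.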

In test [8] the target is T2, Kappa-type opioid receptor (Cavia porcellus, UniProt P41144). Briefly: Agonistic activity towards Opioid receptor kappa 1 was determined in [35S]GTP-gamma-S, binding assay in guinea pig caudate. Format: functional. A digest of the protocol: as §2
In general terms: GTPγS resists hydrolysis and so accumulates on activated G proteins.

Test [9] addresses Delta-type opioid receptor (Mus musculus) (UniProt P32300). Conditions: Vas deferens.
For test [10], the target named is Opioid receptors; mu & delta (Rattus norvegicus) (UniProt P33533+P33535). The test can be described thus: Selectivity given as ratio of mu receptor to delta receptor. Format: protein assay.
Test [11] has as its target T1, Mu-type opioid receptor. The test can be described thus: Apparent binding affinity of compound was determined by antagonism towards Opioid receptor mu 1in [35S]GTP-gamma-S, binding assay in guinea pig caudate; i = could not be calculated because of agonist activity. Format: functional.
The target in test [12] is Delta-type opioid receptor (Rattus norvegicus, UniProt P33533). Briefly: Binding affinity at opioid receptor delta 1 by displacement of [3H]DADLE in rat brain membrane. Format: cell membranes. A general note: In a radioligand displacement assay an active substance lowers the binding of a labelled ligand.
Test [13] has as its target T2, Kappa-type opioid receptor. Briefly: Binding affinity at Opioid receptor kappa 1 by displacement of [3H]U-69593 in guinea pig brain membranes. Type of test: cell membranes, Membrane.
Test [14] has as its target Mu-type opioid receptor (Rattus norvegicus, UniProt P33535). The test can be described thus: Binding affinity at Opioid receptor mu 1 by displacement of [3H]DAMGO at 1.4 to 3.0 nM in rat brain membrane. Format: cell membranes. A digest of the protocol: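 Rat brain membranes freshly homogenised in ice-cold 10 mM Tris-HCl pH 7.0, centrifuged twice at 30000g, then resuspended in 50 mM Tris-HCl pH 7.4. […] Nonspecific binding was defined with 20 µM levallorphan. Two experiments were pooled and fitted by logistic regression, with Ki = IC50/(1+[L]/Kd).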

Test [15] deals with T2, Kappa-type opioid receptor. Briefly: Agonistic activity towards Opioid receptor kappa 1 was determined in [35S]GTP-gamma-S, binding assay in guinea pig caudate; g = not active as an agonist. Type of test: functional. In a few lines:
as §2

The species named for test [16] is Mus musculus. The test can be described thus: Antinociceptive effect was determined at 300 nM in mouse. Format: functional.
Test [17] concerns the target Mu-type opioid receptor (Cavia porcellus) (UniProt P97266). The conditions noted are these: Ileum, filed as agonist. The source holds these as a separate data set.
The target of test [18] is Delta-type opioid receptor (Mus musculus) (UniProt P32300). Briefly: Agonist activity by the maximum response towards opioid receptor delta 1 induced contractions in mouse vas deferens (MVD) smooth muscle contraction assays. Format: functional, tissue-based. A digest of the protocol: as §1
For test [19], the species on record is Mus musculus. Briefly: Antinociceptive effect was determined by the ability to exhibit 80% reduction of naloxone induced sensitivity; Partial. Format: functional, organism-based.

Opioid receptors; mu & delta (Rattus norvegicus), sequence (P33533 whole entry, looked up): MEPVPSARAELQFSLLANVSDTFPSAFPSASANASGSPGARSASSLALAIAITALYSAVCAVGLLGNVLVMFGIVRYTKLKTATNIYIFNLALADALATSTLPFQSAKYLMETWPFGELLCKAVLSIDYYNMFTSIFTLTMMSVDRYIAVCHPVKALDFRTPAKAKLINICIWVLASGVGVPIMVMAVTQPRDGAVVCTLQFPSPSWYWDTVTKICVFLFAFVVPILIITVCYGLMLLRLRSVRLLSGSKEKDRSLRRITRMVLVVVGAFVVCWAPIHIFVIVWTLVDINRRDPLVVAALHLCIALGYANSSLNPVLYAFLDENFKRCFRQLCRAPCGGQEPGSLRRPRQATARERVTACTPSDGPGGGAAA
Opioid receptors; mu & delta (Rattus norvegicus), sequence (P33535 whole entry, looked up): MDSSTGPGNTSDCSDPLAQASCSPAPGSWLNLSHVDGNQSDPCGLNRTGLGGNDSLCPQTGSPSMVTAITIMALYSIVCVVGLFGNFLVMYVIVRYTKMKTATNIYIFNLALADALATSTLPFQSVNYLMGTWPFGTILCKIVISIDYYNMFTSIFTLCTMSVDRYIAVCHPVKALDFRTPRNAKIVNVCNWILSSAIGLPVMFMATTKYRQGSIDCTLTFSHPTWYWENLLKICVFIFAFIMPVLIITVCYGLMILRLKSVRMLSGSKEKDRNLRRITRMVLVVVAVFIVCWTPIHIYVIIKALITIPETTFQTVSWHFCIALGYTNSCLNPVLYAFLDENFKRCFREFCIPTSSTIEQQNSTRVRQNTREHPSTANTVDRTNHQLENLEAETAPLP
Delta-type opioid receptor (Mus musculus), sequence (P32300 whole entry): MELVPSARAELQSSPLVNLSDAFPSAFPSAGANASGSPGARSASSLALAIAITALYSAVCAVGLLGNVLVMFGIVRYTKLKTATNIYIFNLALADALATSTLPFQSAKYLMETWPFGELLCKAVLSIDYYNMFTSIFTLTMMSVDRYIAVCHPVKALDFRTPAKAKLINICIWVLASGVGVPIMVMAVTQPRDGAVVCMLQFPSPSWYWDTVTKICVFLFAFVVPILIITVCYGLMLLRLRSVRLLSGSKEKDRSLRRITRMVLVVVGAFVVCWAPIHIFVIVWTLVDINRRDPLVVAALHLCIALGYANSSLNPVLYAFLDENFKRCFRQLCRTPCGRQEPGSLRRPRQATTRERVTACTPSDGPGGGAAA
T2 sequence (P41144 whole entry): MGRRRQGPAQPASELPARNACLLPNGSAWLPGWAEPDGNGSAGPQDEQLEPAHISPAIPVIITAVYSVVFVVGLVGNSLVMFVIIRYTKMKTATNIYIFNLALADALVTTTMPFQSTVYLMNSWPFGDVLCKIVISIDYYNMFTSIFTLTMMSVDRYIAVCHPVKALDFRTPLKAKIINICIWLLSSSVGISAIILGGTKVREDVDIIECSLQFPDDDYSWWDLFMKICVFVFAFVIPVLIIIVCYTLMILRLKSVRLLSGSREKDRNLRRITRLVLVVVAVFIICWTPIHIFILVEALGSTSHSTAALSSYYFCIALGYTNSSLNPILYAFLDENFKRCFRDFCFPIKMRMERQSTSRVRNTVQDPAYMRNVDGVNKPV
Mu-type opioid receptor (Cavia porcellus), sequence (P97266 whole entry): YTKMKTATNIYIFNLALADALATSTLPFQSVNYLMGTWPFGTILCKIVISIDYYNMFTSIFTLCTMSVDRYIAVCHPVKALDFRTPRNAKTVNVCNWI
T1 sequence (P97266 whole entry): as above
Delta-type opioid receptor (Rattus norvegicus, UniProt P33533), sequence (P33533 whole entry): as the sequence (P33533 whole entry, looked up) above
Mu-type opioid receptor (Rattus norvegicus, UniProt P33535), sequence (P33535 whole entry): as the sequence (P33535 whole entry, looked up) above
Delta-type opioid receptor (Mus musculus, UniProt P32300), sequence (P32300 whole entry): as the sequence (P32300 whole entry) above

For `CN(C(=O)[C@@H]1CCCN1C(=O)[C@@H](N)Cc1ccc(O)cc1)[C@@H](Cc1ccccc1)C(=O)N1CCC[C@@H]1C(N)=O` (H-YP[NMeF][dP]-NH2), the IC50 was found to be 0.0594 µM against Mu-type opioid receptor [1] and 0.243 µM in [3]. Moreover, the Ke result in test [2] and in [4] was “Agonist” throughout.
Regarding `CN1CC[C@]23c4c5ccc(O)c4O[C@H]2c2ncc(-c4ccc(Cl)cc4)cc2C[C@H]3[C@H]1C5`, the EC50 on Mu-type opioid receptor [5] (read-out: EC50) is 0.9 µM; in test [8], “Not Active”. Also, the Ratio is 18 in the test filed under Cavia porcellus and 34 in test [10]. 0.177 µM corresponded to half-maximal inhibition at Mu-type opioid receptor [1] (IC50). In the test filed under Mus musculus [6], the result was Active. Moreover, in the test on Mus musculus [7], the A50 was 42.8 nM. Besides, the Ke result in test [4] was “Agonist”; in [9], 21.9 nM. The Ki result at Mu-type opioid receptor [11] is recorded as “Agonist”.
With `COc1ccc2c3c1O[C@H]1c4ncc(-c5ccccc5)cc4C[C@@]4(O)[C@@H](C2)N(C)CC[C@]314`, the Ratio is over 294 in the test listed under Cavia porcellus and 26 in test [10]. Besides, the results for the Ki (in test [12]; in [13]; on Mu-type opioid receptor [14]) were 0.034 µM, over 10 µM and 0.894 µM, respectively.
For the compound `CN1CC[C@]23c4c5ccc(O)c4O[C@H]2c2ncc(-c4ccc(Cl)cc4)cc2C[C@@]3(O)[C@H]1C5`, the EC50 result (in test [15]; at Mu-type opioid receptor [5]) was “Not Active” throughout. The Activity is 43% in the test filed under Mus musculus [16] and “Weak activity” in the test listed under Mus musculus [19]. Besides, the values for the Ratio (in the test listed under Cavia porcellus; in test [10]) were 120 and 59, respectively. In addition, the Ke result in test [17] was “Agonist”; in test [9], 38.2. For the same compound, in [12], the Ki came out at 0.0039 µM. Also, the Response in [18] was found to be 58%.
